For test [1], the system named is MIA PaCa-2. The experiment in a line: Cytotoxicity against human MIA PaCa2 cells assessed as reduction in cell viability in presence of Cu2+ incubated for 72 hrs by cell titer-glo luminescent cell viability assay. The test is classed as functional, cell-based. Particulars: MIA PaCa-2, 72 h. Summed up:
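Cells were grown in DMEM or RPMI with 10% FBS, without antibiotics, at 37 °C, 20% O2, 5% CO2. Adherent lines were seeded at 500 cells/well. Serially diluted compound was given with 20 μM Cu(II) (CuCl2) for 72 h; leukemia models received pre-formed 1:1 copper complex. ATP was read by CellTiter-Glo luminescence. IC50 is relative to DMSO-treated cells.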

Test [2] concerns MIA PaCa-2. The experiment in a line: Cytotoxicity against human MIA PaCa2 cells assessed as reduction in cell viability 72 hrs by cell titer-glo luminescent cell viability assay. The test is classed as functional. Summed up: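 MIAPACA2 cells in conventional medium without copper supplement got serially diluted compound for 72 h. ATP content was read by CellTiter-Glo, and IC90 (90% proliferation inhibition vs DMSO control) was calculated.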

Regarding `CNC(=S)N/N=C/c1nccc2ccccc12`, in test [1], the IC90 was found to be 331 nM.

Regarding `NC(=S)N/N=C/c1nccc2c(N)cccc12`, the 90% effect concentration (IC90) in test [1] turned out to be 71100 nM.

`CNc1cccc2c(/C=N/NC(N)=S)nccc12`: in test [1], the IC90 worked out at 5330 nM.

For `CN(C)C(=S)NN=Cc1nccc2ccccc12`, the IC90 in test [1] came to 73.7 nM; in test [2], 29600 nM.

Consider `CNc1c(F)ccc2c(C=NNC(=S)N(C)C)nccc12`, for which the results for the IC90 in test [1] and in test [2] were 38.4 nM and 272 nM, respectively.

Take `CNC(=S)N/N=C/c1ncc(F)c2ccccc12`: in test [1], the concentration for an effect of 90% (IC90) is 114 nM.

Regarding `CNC(=S)NN=Cc1nccc2c(NC)cccc12`, the 90% effect concentration (IC90) in test [1] came to 607 nM; in test [2], 4240 nM.

As to `CN(C)C(=S)NN=Cc1ncc(F)c2ccccc12`, the values for the 90% effect concentration (IC90) in test [1] and in test [2] were 26.6 nM and 274 nM, respectively.

In the case of `NC(=S)N/N=C/c1nccc2ccccc12`, in test [1], the IC90 amounted to 2210 nM.

Take `NC(=S)N/N=C/c1ncc(F)c2ccccc12`: in test [1], the 90% effect concentration (IC90) was 2060 nM.

Regarding `NC(=S)N/N=C/c1nccc2cc(F)ccc12`, in test [1], the IC90 stood at 2040 nM.

Take `CNC(=S)NN=Cc1nccc2c(N)cccc12`: the figures for the IC90 in test [1] and in test [2] were 7080 nM and 11200 nM, respectively.

`CNc1cccc2c(C=NNC(=S)N(C)C)ncc(F)c12`: the 90% effect concentration (IC90) was determined as 42.3 nM in test [1] and 327 nM in test [2].

`CNC(=S)N/N=C/c1nccc2cc(F)ccc12`: the IC90 in test [1] was found to be 233 nM.

The values above are taken from ChEMBL document CHEMBL4699407, “Isoquinoline thiosemicarbazone displays potent anticancer activity with in vivo efficacy against aggressive leukemias” (RSC Med Chem, 2020).
